The array DNA melting data of Ke et al. (doi:10.1101/2024.01.08.574731)

Columns and labels:
[1] = melting temperature; fluorescence melt of hairpins on a sequencing array, two-state fit, raised by 9.35 °C to match UV melts; conditions: sodium 0.088 M
In short: (§1)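 Melting temperature and folding enthalpy were obtained by bootstrapped two-state fitting. Fits used Cy3 fluorescence of library hairpins with annealed Cy3 and quencher oligos on a sequenced MiSeq flow cell, imaged in 50 mM Na-HEPES pH 8.0, 25 mM NaCl in 2.5 °C steps up to 60 °C and normalised to pre-quench Cy3 and control constructs. Four replicates were combined by inverse-variance weighting, and fitted temperatures were raised by 9.35 °C to match UV melts.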

[2] = folding enthalpy; higher = less favourable; fluorescence melt of hairpins on a sequencing array, two-state fit; conditions: sodium 0.088 M
In short: as §1

Sequence | Tm [1] [°C] | folding enthalpy [2] [kcal/mol]
GCTTGTCGAAAGACGAGC (((.(((....))).))) | 61.3 | -36.9
GACATACGAAAGTAGTC (((.(((....)))))) | 41.5 | -22.2
GACGCGGGAAACCGCGCC (.(((((....))))).) | 55 | -11.8
GATCTACCGTAGATC ((((((...)))))) | 39.1 | -31.6
GCAGTTACGAAAGTATGC (((..(((....)))))) | 33.9 | -21.6
GATCGTAGCCACGATC ((((((....)))))) | 56.2 | -39.3
GTTGGCGAAAGCCTAAAC ((((((....)))..))) | 30.7 | -8.68
GATCTAAATTAGATC ((((((...)))))) | 37.8 | -21.3
GTACTCCGAAAGGATTAC (((.(((....))).))) | 37.6 | -29.8
GTGTCCGAAAGGAATCAC ((((((....)))..))) | 34.3 | -17.3
GAAACGCGAAAGCGATTC (((.(((....))).))) | 50.8 | -28.3
GCATCGACGAAAGTCTGC (((..(((....)))))) | 33.6 | -15.8
CGATCGGAAACGATGTCG ((((((....)))..))) | 39.5 | -13.6
GCCCACGAAAGTGTGGGC ((((((....)))..))) | 68 | -31.5
GATCCAAGTTGGATC ((((((...)))))) | 49.1 | -35.7
GTTGGAGGAAACTTCAGC (.((.((....)).)).) | 30.5 | -12.7
GCTCTGCGAAAGCAGCGC ((.((((....)))).)) | 57.6 | -17.3
GTCAATCGAAAGATGGAC (((.(((....))).))) | 49.2 | -25.5
GCATTGCGAAAGCCATGC ((((.((....)).)))) | 58.4 | -29.1
GCTAGGCGAAAGCCCAGC (((.(((....))).))) | 50.7 | -23.7
GATCAGAATACTGATC ((((((....)))))) | 47.4 | -39.2
GATCAGAGTTCTGATC ((((((....)))))) | 50.5 | -36.6
GCCCGGCGAAAGCCGTGC ((.((((....)))).)) | 59.8 | -13.9

Sequence | Tm [1] [°C] | folding enthalpy [2] [kcal/mol]
GGTCGCGAAAGCGACACC ((((((....)))..))) | 60.7 | -5.57
GGAGCCCGAAAGGGTCC (((.(((....)))))) | 59.9 | -18.9
CGCGCGGAAACGCAAGCG ((((((....)))..))) | 56.8 | -34
GATCCATACGTGGATC ((((((....)))))) | 54.5 | -51
GAGCTTGGAAACAAGCCC (.(((((....))))).) | 42.8 | -13.2
GGTGTAGGAAACTGCACC ((((.((....)).)))) | 52.7 | -44.5
GCCCGAGGAAACTTGGGC ((((.((....)).)))) | 58.1 | -41.1
GATCTTTACAAAGATC ((((((....)))))) | 46.5 | -33.8
GCGGGGTGCCGC ((((....)))) | 61.2 | -26.3
GAGTCAGGAAACTGATTC ((.((((....)))).)) | 39.8 | -27.1
GGATCCCCGAAAGGGTCC (((..(((....)))))) | 45.3 | -19.8
GACCGCACGAAAGTGGTC (((..(((....)))))) | 47 | -21.1
GAGACCCGAAAGGGACTC (((.(((....))).))) | 57.6 | -32.4
GTTTGCGCGAAAGCGAAC (((..(((....)))))) | 36.5 | -12
GGTACACGAAAGTGGACC (((.(((....))).))) | 67.2 | -38.2
GGAGAGTCGAAAGACTCC (((..(((....)))))) | 46.6 | -10.9
GCGGAGCGAAAGCTGTGC ((..(((....)))..)) | 51 | -14.2
GATCTAGCCATAGATC ((((((....)))))) | 49.3 | -41
GCTGTGCGAAAGCTCCGC ((.(.((....)).).)) | 40 | -14.5
GATCGGCTGTCCGATC ((((((....)))))) | 56.3 | -39.6
GGGCCGACGAAAGTCCCC (((..(((....)))))) | 43.8 | -12
GATCGTATCACGATC ((((((...)))))) | 58.4 | -37.6
GACCCCGAAAGGGATGTC ((((((....)))..))) | 41.2 | -15.6

Sequence | Tm [1] [°C] | folding enthalpy [2] [kcal/mol]
GGCTCGGGAAACTGAGCC (((((.(....).))))) | 61.4 | -61.1
CGACCGGAAACGGTCTCG ((((((....)))..))) | 38 | -8.29
GATTAGCCGAAAGGCATC (((..(((....)))))) | 28.5 | -7.43
GCCCCGGGAAACCGGGAC (.(((((....))))).) | 53.7 | -12.2
GCGGCATACCGC ((((....)))) | 58.3 | -32
GTACTTCGAAAGAATAC (((.(((....)))))) | 25.9 | -7.86
GATCGTAATTACGATC ((((((....)))))) | 56.3 | -36
GGGAAACGAAAGTTGCCC (((.(((....))).))) | 56.6 | -43.9
GCGATCGAAAGATGACGC ((((((....)))..))) | 44.1 | -28.3
GTTCGAGGAAACTTGAAC ((((.((....)).)))) | 44.5 | -32.4
GTGGAACGAAAGTTCAC (((.(((....)))))) | 44.9 | -11.2
GCTGTAGGAAACTACGGC ((.((((....)))).)) | 53.3 | -42.9
GCCCATACGAAAGTAGGC (((..(((....)))))) | 41.5 | -20.8
GGAAACGGAAACGTTTCC (((((((....))))))) | 64.8 | -45.5
GCAATTGGAAACGATTGC (((((.(....).))))) | 48.4 | -37.4
GATCCCCGCGGGGATC ((((((....)))))) | 67.4 | -38.8
GCATAGGGAAACTTGTGC (((.(.(....).).))) | 29.9 | -13
GATCGTGATACGATC ((((((...)))))) | 57.2 | -35.9
CGACTCGGAAACGATTCG (((.(((....))).))) | 42.5 | -41
GACGATGGAAACATCGCC (.(((((....))))).) | 47.3 | -17.9
GATCAAAATTTGATC ((((((...)))))) | 39.3 | -26.4
GTCTCGCGAAAGCGCGAC (((.(((....))).))) | 53 | -27.7
GCCCTCGAAAGAGTGGGC ((((((....)))..))) | 52.7 | -25.6

Sequence | Tm [1] [°C] | folding enthalpy [2] [kcal/mol]
GATGACGCGAAAGCGATC (((..(((....)))))) | 35 | -8.64
GACCCCGAAAGGGCAGTC ((((((....)))..))) | 35.4 | -14
GATCATTTGTATGATC ((((((....)))))) | 47.4 | -36
GGTCACGAAAGTGGACC ((((((....))).))) | 55.3 | -29
GCCGGGGGAAACCCTGGC (((.(((....))).))) | 65.4 | -40.9
GCTCGGCGAAAGCAGTGC ((.(.((....)).).)) | 60.6 | -11.7
GCTGGAGCGAAAGCTAGC (((..(((....)))))) | 49.9 | -16.6
GTATGGTCGAAAGACTAC (((..(((....)))))) | 27.9 | -15.5
GATGACGAAAGTCCTATC ((((((....)))..))) | 24 | -9.62
GGTGGCCGAAAGGCACC (((.(((....)))))) | 61.8 | -18.5
GCACCGGGAAACCGATGC (((.(((....))).))) | 50.6 | -25.2
GCGCTCGAAAGAGTCCGC ((((((....)))..))) | 42.8 | -24.3
GCTCACCGAAAGGTAAGC (((.(((....))).))) | 48.6 | -29.1
GGTGTTACGAAAGTAACC (((..(((....)))))) | 45.2 | -13.8
GATCCTCCGGAGGATC ((((((....)))))) | 55.1 | -29.5
GCGTCTCGAAAGAGTCGC (((.(((....))).))) | 58.1 | -38.1
GATCTCCAGTGAGATC ((((((....)))))) | 50.7 | -32
GGCAAACCGAAAGGTGCC (((..(((....)))))) | 56 | -39.1
GTGATCGAAAGATACAC ((((((....))).))) | 35.8 | -22.1
GCGTGTGTACGC ((((....)))) | 53.3 | -25.7
GGGGTCCCGAAAGGGCCC (((..(((....)))))) | 65.3 | -14.6
GGGGGCGAAAGCCGGCCC ((((((....)))..))) | 48 | -14.3
CGAACGGAAACGTAATCG ((((((....)))..))) | 24.5 | -8.82
